Screening data from PubChem.
Shown are actives, neighbours in structure and some others; about 3.1% of the full set was active somewhere.
Calb FLC – C. albicans growth inhibition with fluconazole, primary screen, CaCi-2 strain, Alamar Blue fluorescence. C. albicans CaCi-2 (fluconazole-resistant clinical isolate) + fluconazole, 48 h. 300,000 tested, 0.57% active. AID 1979, 2009. growth inhibition, % (no concentration beside the values);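 active = growth inhibition above about 58% in most replicates, limit read from the data, passing the limit was not always enough; inconclusive = exactly half the replicates above a set limit; inactive = most replicates below a set limit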;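 note: all wells also contain fluconazole at 8 µg/ml as a sub-toxic cotreatment; 0% = median of DMSO wells and 100% = median of geldanamycin control wells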
CSC inhib – cancer stem cell viability inhibitors, primary screen, luminescence; cancer stem cell-like cells viability; inhibition, % at 7.5 µM; 300,000 tested, 1.1% active; AID 2717, 2010; in the data active = inhibition above about 75%; inconclusive = no clear call, values can overlap the other calls; tested in HMLE shEcad cells
Beta cell apopt – inhibitors of cytokine-induced beta cell apoptosis, primary screen, luminescence. protection from apoptosis, % (concentration not given with the values). INS-1E cytokine-induced death, ATP luminescence, 48 h; percent of positive-control rescue, neutral wells zero. 300,000 tested, 0.8% active;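 active = Every replicate reaches about 75%, or at least half do and their mean reaches it too, limit read from the data; inconclusive = At least half of replicates reach the limit but their mean does not; inactive = Under half of replicates reach the limit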;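 note: 0% = cytokine-treated negative control wells and 100% = positive control rescue; higher means more ATP so stronger rescue from cytokine killing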
A1 inh – caspase 3/7 activation in MEF A1-2A-BIM cells, primary screen, A1 inhibitor project, cell-based, luminescence, HTS | Caspase-Glo 3/7 luminescence, 3 h; percent of clofoctol response, vehicle zero | caspase activation, % (no concentration beside the values) | 330,000 tested, 0.066% active;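 active = over half of replicate activation scores above 10%, or exactly half above 10 with the replicate mean above 10; inconclusive = replicate mean below 10 yet half the replicates above 10; inactive = over half of replicates below 10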
T cruzi repl – inhibitors of intracellular T. cruzi growth, primary screen, luminescence, NIH3T3 host cells; inhibition, % (concentration not given with the values); T. cruzi beta-gal in NIH3T3, 90 h; 300,000 tested, 1.4% active; AID 1885, 2009;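 active = mean inhibition across valid replicates above about 55%, limit read from the data; inconclusive = mean below that limit but half or more replicates reach it; inactive = mean below it, under half of replicates reach it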;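 note: signal also drops with host cell toxicity which is not excluded here; 0% = plate median of DMSO wells and 100% = zero luminescence signal; higher percent means less beta-gal luminescence so fewer parasites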
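System: Mouse NIH/3T3 fibroblasts infected with β-gal-expressing T. cruzi Tulahuen C4 | Quantity: NIH/3T3 cells, 5,000 per well | Reagent: 5000 reporter trypomastigotes per well | Dosing: Compound pinned at 50 nL/well, DMSO | Schedule: 3 h host attachment, then at least 90 h co-culture | Detection: GalScreen luminescence, 60 min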
H9c2 TAG inh – inhibitors of triacylglycerol accumulation, primary screen, cell-based, uHTS, fluorescence, H9c2; H9c2 cells, Nile Red lipid (TAG) fluorescence; cells loaded with 200 µM oleic acid; inhibition, % at 12.5 µM; 230,000 tested, 0.66% active;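 active = pattern-corrected inhibition of lipid staining of at least 50% with the nuclear-stain viability signal not falling by more than 50%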;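 note: 0% = DMSO wells and 100% = triacsin C control wells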
The depositor's hits bear a star.

Screening C[C@H](CO)N1C[C@H](C)[C@H](CN(C)C(=O)Nc2ccc(-c3cccs3)cc2)OCc2cnnn2CCCC1=O returned H9c2 TAG inh 11.3.
CCOc1cc(/C=N/NC(=O)c2cc(-c3cccc(OC)c3)nc3ccccc23)ccc1O was read as Calb FLC 19.4, CSC inhib 5.6, Beta cell apopt 98.7*, A1 inh -0.4, T cruzi repl 25.9 and H9c2 TAG inh 13.3.
`CCOC(=O)c1cnc(-n2nc(C)cc2C)nc1NNc1ncc(-c2ccccc2)cn1` gave Calb FLC 5.5, CSC inhib 36.7, Beta cell apopt 96.4*, A1 inh 0.0 and T cruzi repl 15.3.
Screening O=C(N/N=C/c1c(O)ccc2ccccc12)c1ccc[n+](CCO)c1 returned Calb FLC -4.5, CSC inhib 31.5, Beta cell apopt 10.6, A1 inh 0.0 and T cruzi repl 9.3.
`CCOC(=O)c1c(C)n(-c2ccc(C)cc2)c2ccc(OCC(O)CNCC3CCCO3)cc12` (stereo unspecified) gave Calb FLC 39.7, CSC inhib 118.3*, Beta cell apopt 23.5, A1 inh 0.4, T cruzi repl 64.1* and H9c2 TAG inh 35.1.
Screening Cc1cc2oc3cc(NCCC4CCCN4C)ccc3c(=O)c2cc1C (stereo unspecified) returned Calb FLC 5.6, CSC inhib 103.0*, Beta cell apopt 11.3, A1 inh -2.0, T cruzi repl 39.4 and H9c2 TAG inh 34.6.
Cc1cn([C@H]2C[C@H](O)[C@@H](CCC(=O)NCCN3CCCCC3)O2)c(=O)[nH]c1=O was read as H9c2 TAG inh 4.5.
Cc1cc(C(=O)COC(=O)Cc2n[nH]c(=O)c3ccccc23)c(C)n1-c1ccc2c(c1)OCCO2 was read as Calb FLC 2.6, CSC inhib 9.1, Beta cell apopt -2.4, A1 inh 1.2 and T cruzi repl 69.0*.
Screening O=C(/C=C/c1ccc([N+](=O)[O-])cc1)c1ccco1 returned Calb FLC 4.7, CSC inhib 0.5, A1 inh -0.1 and T cruzi repl -3.7.
For O=C(/C=C/c1ccccc1)c1cc(Br)ccc(=O)c1O the results were Calb FLC -3.5, CSC inhib 93.3*, Beta cell apopt 16.7, A1 inh -0.6 and T cruzi repl 48.4.
O=C(Nc1ccccc1)Nc1cccc(-c2cn3cccnc3n2)c1 was read as Calb FLC 6.3, CSC inhib -3.8, Beta cell apopt 9.9, A1 inh -1.2, T cruzi repl -12.5 and H9c2 TAG inh 20.6.
`Cc1ccc(SCCNC(=S)Nc2ccc(C)cc2C)cc1` gave Calb FLC inconclusive, CSC inhib 7.3, Beta cell apopt -3.8, A1 inh 0.2 and T cruzi repl 57.5*.
`Cc1cc2ncn(CCC(=O)NC(C)(C)C)c2cc1C` gave Calb FLC -0.1, CSC inhib -2.7, A1 inh -0.8, T cruzi repl -17.1 and H9c2 TAG inh 8.1.
C=CCn1c(O)c(N=NC(=S)Nc2cccc(C)c2)c2ccccc21 was read as Calb FLC inconclusive, CSC inhib 44.0, Beta cell apopt 59.9, A1 inh -0.1 and T cruzi repl 58.5*.
CCOC(=O)C1=CN(Cc2ccco2)S(=O)(=O)N(CC)C1c1ccc(F)c(Cl)c1 (stereo unspecified) was read as H9c2 TAG inh 0.4.
CCC(=O)NNC(=O)c1cc(COc2cc(Cl)cc(Cl)c2)on1 was read as Calb FLC -3.9, CSC inhib 12.7, Beta cell apopt -5.8, A1 inh -0.3, T cruzi repl 9.2 and H9c2 TAG inh -4.9.
Screening C=CCc1cccc(/C=N/NC(=O)c2ccccc2Br)c1O returned Calb FLC 10.3, CSC inhib 56.9, Beta cell apopt 70.2, A1 inh 0.0, T cruzi repl 60.9* and H9c2 TAG inh 12.8.
Screening Cc1cc(Br)ccc1NC(=O)CN1C(=O)C2C3CC(c4ccccc4)C(C3)C2C1=O (stereo unspecified) returned Calb FLC 0.1, CSC inhib 22.3, Beta cell apopt 10.4, A1 inh 0.3 and T cruzi repl 55.9*.
C[C@@H]1COC(=O)[C@H](Cc2ccc(F)cc2)CC/C=C/C[C@@H](CC(=O)N[C@@H](CO)Cc2ccccc2)C(=O)N1 was read as CSC inhib -5.1, Beta cell apopt -5.3, A1 inh 2.5 and H9c2 TAG inh 14.4.
`Cc1ccnc(NC(c2cccnc2)c2ccc3cccnc3c2O)c1` (stereo unspecified) gave Calb FLC 89.6*, CSC inhib 0.5, Beta cell apopt -25.1, A1 inh 0.7, T cruzi repl 17.2 and H9c2 TAG inh 49.2.
O=C(CCN1C(=O)NC2(CCCC2)C1=O)Nc1ccc(-c2nc3ccccc3s2)cc1 was read as H9c2 TAG inh 2.3.
CCn1c(=O)c2cc(C(=O)N(C)c3ccc(OC)cc3OC)sc2c2ccccc21 was read as Calb FLC 9.8, CSC inhib 13.1, Beta cell apopt 0.8, A1 inh 0.4, T cruzi repl 33.2 and H9c2 TAG inh 3.7.
Screening COc1cc(NC(=O)CSc2nc(C3CC3)nc3ccccc23)cc(OC)c1 returned Calb FLC -5.3, CSC inhib -10.9, Beta cell apopt -8.6, A1 inh -0.2 and T cruzi repl 10.1.
For C/C(N)=C(/C#N)C(=O)CSc1nc2cc(Cl)ccc2c(=O)n1Cc1ccco1 the results were Calb FLC 2.1, CSC inhib 30.6, Beta cell apopt -14.8, A1 inh 0.6, T cruzi repl 58.8* and H9c2 TAG inh -5.8.
`Cc1ccc(NC(=O)Nc2nnc(-c3ccncc3)s2)cc1C` gave Calb FLC 53.0, CSC inhib 36.2, A1 inh inconclusive, T cruzi repl 35.1 and H9c2 TAG inh -2.4.
Cc1cc(C)nc(SCC(=O)NC2=NN=C(c3ccc(Br)cc3)CS2)n1 was read as Calb FLC -4.8, CSC inhib -2.9, Beta cell apopt 113.0*, A1 inh 0.0 and T cruzi repl 68.0*.
`c1cc2cc(-c3c(-c4ccc5c(c4)OCO5)noc3-c3ccsc3)ccc2[nH]1` gave Calb FLC -1.2, CSC inhib 120.8*, Beta cell apopt 14.5, A1 inh -0.5, T cruzi repl 48.4 and H9c2 TAG inh 5.5.
`O=C(COc1ncnc2ccc(Br)cc12)Nc1ccc(N2CCOCC2)cc1` gave Calb FLC 1.0, CSC inhib 7.1, Beta cell apopt 2.0, A1 inh -0.5, T cruzi repl 11.6 and H9c2 TAG inh -12.7.
